From PubChem BioAssay AID1556 (The Scripps Research Institute Molecular Screening Center, 2009) come the findings set out here.

Hit rate of the full screen: of about 290,000 compounds, about 1,300 (0.45%) were called active. The sample holds actives, similar compounds and a random draw of the others, so the mix is not that of the screen.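 How the source made its calls: active means inhibition above the mean plus 3 SD of all compounds in the same screening run (cut at about 4.5% in these data); inactive means the rest.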

The subject of this experiment is metallo-beta-lactamase IMP-1 (Pseudomonas aeruginosa). Briefly: inhibition of IMP-1 nitrocefin hydrolysis – biochemical, epi-absorbance readout, Pseudomonas aeruginosa enzyme, primary screen (AID 1556). The following applies: purified IMP-1, nitrocefin hydrolysis, epi-absorbance fluorescence; at 5.6 µM; hits give high values. In short, it runs like this: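 assay system = purified recombinant IMP-1 metallo-beta-lactamase enzyme | schedule = 15 min preincubation plus 25 min reaction at 25 °C | signal = Epi-absorbance fluorescence, 480 nm excitation, 530 nm emission | read-out basis = percent inhibition from optical density relative to buffer-blank wells | controls = IMP-1 with DMSO as 0%, enzyme-free DMSO as 100%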
By inhibition is commonly meant the relative decrease from the control value, in per cent. On to `CC(C)(C)OC(=O)NCCCCCC(=O)N/N=C/c1coc2ccccc2c1=O`, for which the inhibition is -0.81% (inactive).

As for `CC(=O)c1ccc(N2CCN(C(=O)CCNC(=O)Cn3ccc4ccccc4c3=O)CC2)cc1`, the inhibition is -0.18% (inactive).

On to `COc1ccc(C(CC(=O)c2ccccc2)S(=O)(=O)c2ccccc2)cc1` (centres undefined), for which the inhibition is -1.87% (inactive).

Turning to `O=C(Nc1ccccc1-c1nnn(CC(=O)N2CCCc3ccccc32)n1)c1cccc(Cl)c1`, the inhibition is -0.16% (inactive).

Turning to `COc1cc(C(=S)N2CCOCC2)cc(OC)c1OC(=O)c1ccc([N+](=O)[O-])cc1[N+](=O)[O-]`, the inhibition is -5.07% (inactive).

As to `CC1CC(C)CN(C(=O)CSc2ccsc2[N+](=O)[O-])C1` (centres undefined), the inhibition was -2.57% (inactive).

For the compound `Cc1nc2sc(C(=O)c3ccccc3)c(N)c2c2c1CCCC2`, the inhibition was -2.49% (inactive).

In the case of `CCCCCCC(O)(CCN1CCCCC1)c1ccccc1` (centres undefined), the inhibition was -1.94% (inactive).

Take `CC1(C)CC(=O)CC2(C1)NCC(c1ccccc1Cl)c1c2[nH]c2ccccc12` (centres undefined): the inhibition was -5.43% (inactive).

As to `Cc1nn(-c2cc(Cl)ccc2N)c(=O)c2ccccc12`, the inhibition is -2.53% (inactive).

Consider `N#CC1=C(N)Oc2c(sc3ccccc23)C1c1ccco1` (centres undefined), for which the inhibition is 5.37% (active).

For `CCCCCCC(=O)Nc1nc(C)c(-c2csc(Nc3cc(Cl)ccc3OC)n2)s1`, the inhibition is -2.05% (inactive).

Consider `Cc1cc(=O)oc2cc(OCC(=O)Nc3nnc(C4CC4)s3)ccc12`, for which the inhibition is -1.51% (inactive).

On to `CCOc1cccc(/C=N/N2C(=O)CSC2=S)c1O`, for which the inhibition is -2.38% (inactive).

Regarding `Cc1cc(C)c2cc(CN(Cc3nnnn3Cc3ccc(F)cc3)C3CCCC3)c(=O)[nH]c2c1`, the inhibition was 6.27% (active).

For `FC(F)(F)C1CCCN(c2nsc3ccccc23)C1` (centres undefined), the inhibition is -3.15% (inactive).

As to `N#Cc1ccc(-c2nc3cc(C#N)c(C#N)cc3nc2-c2ccccc2)cc1C#N`, the inhibition was -3.53% (inactive).

Take `CCCCC(c1nnnn1CS(=O)(=O)c1ccc(C)cc1)N1CCC(C(N)=O)CC1` (centres undefined): the inhibition is 0.14% (inactive).

As for `Oc1ccc(Br)cc1C=Nc1ccc2[nH]ncc2c1`, the inhibition was -1.06% (inactive).

`COc1ccc(Cl)cc1NC(=O)CCS(=O)(=O)c1cc2c(cc1C)NC(=O)CO2`: the inhibition is -3.94% (inactive).

As for `Cc1occc1C(=O)NC1CCCN(Cc2ccc(CC(C)C)cc2)C1` (centres undefined), the inhibition is -3.33% (inactive).

For `C/C(=N\NS(=O)(=O)c1ccc(Br)cc1)c1cccs1`, the inhibition was -3.54% (inactive).

For the compound `CC(NC(=O)COc1ccc(-c2ccccc2)cc1)C1CCCO1` (centres undefined), the inhibition was -0.53% (inactive).

Consider `CCOc1cc(NC(=O)c2cnccn2)c(OCC)cc1NC(=O)c1ccc(C)cc1`, for which the inhibition was -4.22% (inactive).

Consider `CCOC(=O)c1cc2cc3ccccc3cc2oc1=O`, for which the inhibition was 0.55% (inactive).

For `O=C(CN1CCN(c2ccc(O)cc2)CC1)Nc1ccc(-c2ccccc2)cc1`, the inhibition is -3.22% (inactive).

Consider `CN1C(=O)c2cccc3c(N)ccc(c23)C1=O`, for which the inhibition was 41.5% (active).

For `CS(=O)(=O)c1sc2nc(-c3ccccc3)cc(-c3ccccc3)c2c1N`, the inhibition was 5.43% (active).

Consider `CCOC(=O)c1c(C)[nH]c(C(=O)NCCN2CCOCC2)c1C`, for which the inhibition is -0.4% (inactive).

On to `Cc1ccc(S(=O)(=O)N2CCN=C2SCc2c(F)cccc2Cl)cc1`, for which the inhibition is 0.72% (inactive).

As for `O=C(Nc1ccc2nccnc2c1)c1ccco1`, the inhibition was -1.29% (inactive).

Take `COc1cccc(NC(=O)Cn2c3ccc(F)cc3c3nc4n(c(=O)c32)CCS4)c1`: the inhibition was 7.15% (active).

In the case of `CCN(Cc1ccccc1)C(=O)CCS(=O)(=O)c1ccc2c(c1)oc(=O)n2C`, the inhibition was -3.48% (inactive).

Turning to `CCCCc1nc(NCCN)c(C#N)c2c1CSC(C)(C)C2`, the inhibition was -1.69% (inactive).

As to `Oc1c(Cl)cc(Cl)cc1/C=N/c1ncn[nH]1`, the inhibition was 11.9% (active).

Turning to `O=C(CSc1nnnn1-c1ccc(O)cc1)N1N=C(c2ccc3ccccc3c2)CC1c1ccccc1` (centres undefined), the inhibition was -2.75% (inactive).

Regarding `CCOc1ccc(NC(=O)N2CCN(CC)CC2)cc1`, the inhibition was -1.66% (inactive).

With `COc1ccc(C(=O)Nc2ccc(-n3nncc3C(C)(C)C)cc2)cc1`, the inhibition was -2.83% (inactive).

On to `Cc1ccc2[nH]c(=O)c(CN(C)S(=O)(=O)c3cccc4nonc34)cc2c1`, for which the inhibition was 0.09% (inactive).

In the case of `CCCOc1ccc(-c2c(C(=O)N/N=C/c3ccco3)nnn2-c2nonc2N)cc1`, the inhibition is -3.51% (inactive).

`Cc1ccc2occ(/C=N/NC(=O)c3ccccc3C)c(=O)c2c1`: the inhibition is 4.69% (active).

With `CCCc1cc(=O)oc2c(C)c(OCC(=O)N3CCC(C(=O)O)CC3)ccc12`, the inhibition is -2.1% (inactive).

On to `Cc1ccc(Cn2cc(C(=O)NN)c(=O)c3ccc(F)cc32)cc1`, for which the inhibition was -2.47% (inactive).

Regarding `COc1cc(OC)cc(-c2cc3nc(C4CCN(C(=O)OC(C)(C)C)CC4)cc(=O)n3[nH]2)c1`, the inhibition is -4.79% (inactive).

As for `Nc1c(C(=O)c2cccs2)sc2nsc(SCCN3CCCCC3)c12`, the inhibition is 6.4% (active).

As for `Cc1cc2nc3c(=O)n(Cc4ccccc4)c(=O)[nH]c3nc2cc1N`, the inhibition is 9.26% (active).

In the case of `CCc1ccc(NC(=O)Cn2nnc(C(=O)NCc3ccc4c(c3)OCO4)c2N)cc1`, the inhibition is 0.66% (inactive).

Consider `COc1ccc(Br)cc1/C=N/n1c(C)nnc1C`, for which the inhibition is -3.22% (inactive).

Consider `O=C(Nc1ccccc1Cc1ccccc1)c1ccc2c(c1)SC1=NS(=O)(=O)CCN12`, for which the inhibition is -3.52% (inactive).

As for `Cc1ccccc1Nc1nnc(SCC(=O)c2cc3ccccc3o2)s1`, the inhibition was 7.2% (active).

With `CC(=O)Nc1ccc(S(=O)(=O)N2CCSCC2)cc1`, the inhibition was -4.96% (inactive).

For the compound `O=C(Nc1cccc(-c2nc3ccccc3[nH]2)c1)c1ccc(C(=O)Nc2cccc(-c3nc4ccccc4[nH]3)c2)cc1`, the inhibition was 4.99% (active).

For `N#C/C(=C\c1cccnc1)C(=O)Nc1ccc(SC(F)F)cc1`, the inhibition was -1.66% (inactive).

With `COCc1c(C(=O)N/N=C\c2cccnc2)nnn1-c1nonc1N`, the inhibition is -2.01% (inactive).

On to `O=C1CSC(=S)N1/N=C/c1ccc(O)c([N+](=O)[O-])c1`, for which the inhibition is 10.3% (active).

As to `COc1ccc2cc(S(=O)(=O)Nc3ccccn3)ccc2c1`, the inhibition is -3.85% (inactive).

Consider `COc1ccc(Cl)cc1S(=O)(=O)Nc1cccc(C(=O)O)c1`, for which the inhibition is -2.2% (inactive).

With `COc1cccc(NC(=O)Cn2c3ccccc3c3nc4n(c(=O)c32)CCS4)c1`, the inhibition is -2.36% (inactive).

In the case of `C=CCn1c(=O)c(C(=O)Nc2ncccc2O)c(O)c2ccccc21`, the inhibition was -5.49% (inactive).

For the compound `CCCCCCC(=O)Nc1nc(C)c(-c2csc(Nc3cccc(OC)c3)n2)s1`, the inhibition was 9.14% (active).

`CCOc1ccc(N/C=C/C(=O)c2ccccc2)cc1`: the inhibition is -2.54% (inactive).

As for `CCc1ccccc1N(CC(=O)NCC1CCCO1)C(=O)CCC(=O)Nc1nccs1` (centres undefined), the inhibition was -4.39% (inactive).

Consider `O=C(Nc1ccc(-c2cscn2)cc1)C1CCCN(Cc2ccc(CO)o2)C1` (centres undefined), for which the inhibition is -1.8% (inactive).

In the case of `CCOC(CNC(=O)C1CCN(S(=O)(=O)c2ccc3nc4c(c(C(=O)O)c3c2)CC(C)CC4)CC1)OCC` (centres undefined), the inhibition is -0.25% (inactive).

On to `O=C(O)c1ccc2c3c(cccc13)C(=O)N(OS(=O)(=O)c1ccccc1)C2=O`, for which the inhibition is -1.83% (inactive).

Turning to `CC1=C(C(=O)OC2CCCCC2)C(c2ccccc2F)NC(=O)N1` (centres undefined), the inhibition is -2.31% (inactive).

Consider `Cc1snc(SCc2c(F)cccc2Cl)c1C#N`, for which the inhibition was -3.78% (inactive).

With `Cc1nn(C)cc1N1C(=O)c2cccc3c(N)ccc(c23)C1=O`, the inhibition was 22.2% (active).

For the compound `Cc1ccnc(NC(=O)c2ccco2)n1`, the inhibition is 29.4% (active).

For `COc1ccc(CC(NC(C)=O)C(=O)NC2CCN(C(=O)C3CC3)CC2)cc1OC` (centres undefined), the inhibition is -2.45% (inactive).

Consider `COc1ccccc1-c1sc2ccccc2c1-c1ccc(C(C)=O)cc1`, for which the inhibition was 1.15% (inactive).

On to `O=C(O)c1c(NC(=O)N2CCCC2)sc2c1CCCC2`, for which the inhibition is -2.5% (inactive).

Consider `N#Cc1cccc(CN2CCC(=O)N(CCO)CC2)c1`, for which the inhibition is -1.5% (inactive).

For the compound `CCn1c(=S)sc2c(=O)n(CC(=O)Nc3ccc(OC)cc3)c(C)nc21`, the inhibition is -1.8% (inactive).

For `O=C(O)CN1C(=O)CC(Cc2ccccc2)C1=O` (centres undefined), the inhibition is 4.79% (active).

As to `O=C(/C=C/c1ccco1)Nc1cccc(-c2nc3ccccc3[nH]2)c1`, the inhibition was -2.53% (inactive).

As to `CCCc1cc(C(=O)Nc2ccc(C(=O)OC)cc2)cs1`, the inhibition is -3.3% (inactive).

Consider `COc1cccc(CNC(=O)C2CC(=O)N(C3CCCCCCC3)C2)c1` (centres undefined), for which the inhibition was -1.11% (inactive).

`O=C(Nc1ccc([N+](=O)[O-])cc1)C1CC12CCC2` (centres undefined): the inhibition was -0.64% (inactive).

With `O=C(Nc1cccc(F)c1)NC1CCCc2ccccc21` (centres undefined), the inhibition is -1.14% (inactive).

As for `N#Cc1ccccc1CN1C(=O)S/C(=C/c2cccn2-c2cccc(C(=O)O)c2)C1=O`, the inhibition is 20.9% (active).

Take `CCOC(=O)CC1C(=O)NCCN1c1nc2c(C)cccn2c(=O)c1/C=C1\SC(=S)N(C(C)CC)C1=O` (centres undefined): the inhibition is -2.03% (inactive).

`Cc1nccc(-c2ccc(-n3c(C)ccc3C)cc2)n1`: the inhibition is -1.5% (inactive).

Regarding `COc1ccc2c(CC(=O)Nc3nnc(C4CC4)s3)coc2c1`, the inhibition is 68.4% (active).

Consider `Cc1oc2c(F)c(F)c(F)c(F)c2c1S(=O)(=O)Nc1cccc(C(F)(F)F)c1`, for which the inhibition is -0.74% (inactive).

As to `O=C(NC1CCCC1)C(c1ccco1)N(C(=O)c1ccco1)c1ccc(F)cc1` (centres undefined), the inhibition is -2.48% (inactive).

For the compound `COc1ccccc1C(=O)NNC(=O)CCN1C(=O)/C(=C\c2ccccc2)SC1=S`, the inhibition was -0.96% (inactive).

Regarding `CCOc1cccc(NC(=O)C2CCCN(S(=O)(=O)c3ccc(OC)cc3)C2)c1` (centres undefined), the inhibition was 0.1% (inactive).

Regarding `COc1ccc(C2=NS(=O)(=O)N(C)C(C(=O)N3CCCCC3)=C2)cc1`, the inhibition is -5.03% (inactive).
